According to ChEMBL document CHEMBL3244101, “2-, 3-, and 4-(alpha, alpha, beta, beta-tetrafluorophenethyl)benzylamines. A new class of antiarrhythmic agents” (J Med Chem, 1977):
Active and inactive are the calls of the source. The calls are words filed in the database; no cut-off is given here.

Experiments:
Canis familiaris [1] = experiment: Antiarrhythmic activity in anesthetized acute myocardial infarction dog model assessed as normal ECG complexes at 2.5 mg/kg, iv administered 10 mins prior to infarction measured during 1-hr postinfarction period (reference value: 19%); type: functional, Canis lupus familiaris, Heart
Outline: (§1)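 Sclerosing agent (tetrafluorohexachlorobutane) injected into the anterior descending coronary artery to produce a multifocal ventricular arrhythmia. Single iv dose 10 min before infarction. Segmented ECG tracings over the 1 h after infarction were scored as the percentage of complexes of sinus origin (normal). Saline controls were run alongside.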

Canis familiaris [2] = experiment: Antiarrhythmic activity in iv dosed anesthetized acute myocardial infarction dog model assessed as protection against ventricular arrhythmia development administered 10 mins prior to infarction measured during 1-hr postinfarction period; type: functional, Canis lupus familiaris, Heart; outline: as §1
Canis familiaris [3] = experiment: Antiarrhythmic activity in anesthetized acute myocardial infarction dog model assessed as normal ECG complexes at 1.25 mg/kg, iv administered 10 mins prior to infarction measured during 1-hr postinfarction period (reference value: 19%); type: functional, Canis lupus familiaris, Heart; outline: as §1
Canis familiaris [4] = experiment: Antiarrhythmic activity in anesthetized acute myocardial infarction dog model assessed as normal ECG complexes at 0.5 mg/kg, iv administered 10 mins prior to infarction measured during 1-hr postinfarction period (reference value: 19%); type: functional, Canis lupus familiaris, Heart; outline: as §1
Canis familiaris [5] = experiment: Effect on cardiac conduction in anesthetized acute myocardial infarction dog model assessed as increase in PR interval at 0.06 mg/kg/min, iv administered as continuous infusion for 60 mins measured after 10 mins (reference value: 0 ms); type: functional, Canis lupus familiaris, Heart
Canis familiaris [6] = experiment: Effect on cardiac conduction in anesthetized acute myocardial infarction dog model assessed as increase in PR interval at 0.0125 mg/kg/min, iv administered as continuous infusion for 60 mins measured after 10 mins (reference value: 0 ms); type: functional, Canis lupus familiaris, Heart
Canis familiaris [7] = experiment: Effect on cardiac conduction in anesthetized acute myocardial infarction dog model assessed as increase in PR interval at 0.03 mg/kg/min, iv administered as continuous infusion for 60 mins measured after 10 mins (reference value: 0 ms); type: functional, Canis lupus familiaris, Heart
Canis familiaris [8] = experiment: Effect on cardiac conduction in anesthetized acute myocardial infarction dog model assessed as increase in QT duration at 0.025 mg/kg/min, iv administered as continuous infusion for 60 mins measured after 10 mins (reference value: 2 ms); type: functional, Canis lupus familiaris, Heart
Canis familiaris [9] = experiment: Effect on cardiac conduction in anesthetized acute myocardial infarction dog model assessed as increase in QT duration at 0.0125 mg/kg/min, iv administered as continuous infusion for 60 mins measured after 10 mins (reference value: 2 ms); type: functional, Canis lupus familiaris, Heart
Canis familiaris [10] = experiment: Effect on cardiac conduction in anesthetized acute myocardial infarction dog model assessed as increase in QT duration at 0.03 mg/kg/min, iv administered as continuous infusion for 60 mins measured after 10 mins (reference value: 2 ms); type: functional, Canis lupus familiaris, Heart
Canis familiaris [11] = experiment: Effect on cardiac conduction in anesthetized acute myocardial infarction dog model assessed as increase in PR interval at 0.025 mg/kg/min, iv administered as continuous infusion for 60 mins measured after 10 mins (reference value: 0 ms); type: functional, Canis lupus familiaris, Heart
Canis familiaris [12] = experiment: Effect on cardiac conduction in anesthetized acute myocardial infarction dog model assessed as increase in QT duration at 0.06 mg/kg/min, iv administered as continuous infusion for 60 mins measured after 10 mins (reference value: 2 ms); type: functional, Canis lupus familiaris, Heart
Canis familiaris [13] = experiment: Antiarrhythmic activity in anesthetized acute myocardial infarction dog model assessed as normal ECG complexes at 0.06 mg/kg, iv administered 10 mins prior to infarction measured during 1-hr postinfarction period (reference value: 19%); type: functional, Canis lupus familiaris, Heart; outline: as §1
Canis familiaris [14] = experiment: Antiarrhythmic activity in anesthetized acute myocardial infarction dog model assessed as normal ECG complexes at 0.25 mg/kg, iv administered 10 mins prior to infarction measured during 1-hr postinfarction period (reference value: 19%); type: functional, Canis lupus familiaris, Heart; outline: as §1
Canis familiaris [15] = experiment: Effect on cardiac conduction in anesthetized acute myocardial infarction dog model assessed as increase in QT duration at 5 mg/kg, iv administered 10 mins prior to infarction measured after 10 mins (reference value: 2 ms); type: functional, Canis lupus familiaris, Heart
Canis familiaris [16] = experiment: Effect on cardiac conduction in anesthetized acute myocardial infarction dog model assessed as increase in PR interval at 2.5 mg/kg, iv administered 10 mins prior to infarction measured after 10 mins (reference value: 0 ms); type: functional, Canis lupus familiaris, Heart
Canis familiaris [17] = experiment: Reduction in heart rate in anesthetized acute myocardial infarction dog model at 5 mg/kg, iv administered 10 mins prior to infarction (reference value: 6 bpm); type: functional, Canis lupus familiaris
Canis familiaris [18] = experiment: Effect on cardiac conduction in anesthetized acute myocardial infarction dog model assessed as increase in PR interval at 5 mg/kg, iv administered 10 mins prior to infarction measured after 10 mins (reference value: 0 ms); type: functional, Canis lupus familiaris, Heart
Canis familiaris [19] = experiment: Reduction in heart rate in anesthetized acute myocardial infarction dog model at 2.5 mg/kg, iv administered 10 mins prior to infarction (reference value: 6 bpm); type: functional, Canis lupus familiaris
Canis familiaris [20] = experiment: Myocardial depressant activity in iv dosed anesthetized dog at higher doses; type: ADME, organism-based, Canis lupus familiaris, Myocardium; conditions: in vivo
Canis familiaris [21] = experiment: Hypotensive activity in iv dosed anesthetized dog at higher doses; type: ADME, organism-based, Canis lupus familiaris; conditions: in vivo
Canis familiaris [22] = experiment: Antiarrhythmic activity in anesthetized acute myocardial infarction dog model assessed as normal ECG complexes at 5 mg/kg, iv administered 10 mins prior to infarction measured during 1-hr postinfarction period (reference value: 19%); type: functional, Canis lupus familiaris, Heart; outline: as §1
Canis familiaris [23] = experiment: Effect on cardiac conduction in anesthetized acute myocardial infarction dog model assessed as increase in QT duration at 2.5 mg/kg, iv administered 10 mins prior to infarction measured after 10 mins (reference value: 2 ms); type: functional, Canis lupus familiaris, Heart
Canis familiaris [24] = experiment: Antiarrhythmic activity in anesthetized acute myocardial infarction dog model assessed as normal ECG complexes at 10 mg/kg, po administered 120 mins prior to infarction measured post-infarction; type: functional, Canis lupus familiaris, Heart
Outline: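 Oral dosing 120 min before infarction in the same intracoronary tetrafluorohexachlorobutane arrhythmia model. Protection was read from ECG complexes after infarction, as the percentage that were normal.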

Canis familiaris [25] = experiment: Antiarrhythmic activity in anesthetized acute myocardial infarction dog model assessed as normal ECG complexes at 0.07 mg/kg, iv administered 10 mins prior to infarction measured during 1-hr postinfarction period (reference value: 19%); type: functional, Canis lupus familiaris, Heart; outline: as §1
Canis familiaris [26] = experiment: Antiarrhythmic activity in anesthetized acute myocardial infarction dog model assessed as normal ECG complexes at 10 mg/kg, iv administered 10 mins prior to infarction measured during 1-hr postinfarction period (reference value: 19%); type: functional, Canis lupus familiaris, Heart; outline: as §1
[27] = Canis lupus familiaris, Heart, iv, read-out: ED75

Compound	Activity (Canis familiaris [1]) [%]	ED75 (Canis familiaris [2]; [27]) [mg/kg]	Activity (Canis familiaris [3]) [%]	Activity (Canis familiaris [4]) [%]	Activity (Canis familiaris [14]) [%]	further results
CC(N)c1ccccc1C(F)(F)C(F)(F)c1ccccc1.O=C(O)/C=C\C(=O)O (stereo not drawn)	87	1.3	82	43	–	–
CCN(CC)CC(=O)Nc1c(C)cccc1C [LIDOCAINE]	–	–	–	–	–	Time (Canis familiaris [5]): 0 ms; Time (Canis familiaris [6]): 0 ms; Time (Canis familiaris [7]): 0 ms; Time (Canis familiaris [8]): 0 ms; Time (Canis familiaris [9]): 0 ms; Time (Canis familiaris [10]): 0 ms; Time (Canis familiaris [11]): 2 ms; Time (Canis familiaris [12]): 0 ms
Cc1ccc(C(F)(F)C(F)(F)c2ccc(C(C)(C)N)cc2)cc1.Cl	88	1.4	75	–	52	Activity (Canis familiaris [13]): 15%
CN(C)C(C)(C)c1ccc(C(F)(F)C(F)(F)c2ccccc2)cc1.Cl	83	2.1	53	–	–	–
CNC(C)(C)c1ccc(C(F)(F)C(F)(F)c2ccc(C)cc2)cc1.Cl	67	–	–	–	–	–
Cl.FC(F)(c1ccccc1)C(F)(F)c1ccccc1CNCc1ccccc1	–	0.84	–	74	23	–
Cl.NCCc1ccccc1C(F)(F)C(F)(F)c1ccccc1	88	2	–	27	–	–
CNC(C)c1ccccc1C(F)(F)C(F)(F)c1ccccc1.O=C(O)C(O)C(O)C(=O)O (single isomer, unassigned; (+))	–	–	72	–	–	ED75 (Canis familiaris [2]): 2 mg/kg; Activity (Canis familiaris [4]; 0.5 mg/kg): 26%
O=C1NC(=O)C(c2ccccc2)(c2ccccc2)N1 [PHENYTOIN]	17	–	–	–	–	Time (Canis familiaris [15]): 3 ms; Time (Canis familiaris [16]): 10 ms; Activity (Canis familiaris [17]): 13 bpm; Time (Canis familiaris [18]): 8 ms; Activity (Canis familiaris [19]): 11 bpm; Activity (Canis familiaris [20]): Toxic; Activity (Canis familiaris [21]): Toxic; Activity (Canis familiaris [22]): 40%; Time (Canis familiaris [23]): 5 ms
CC(N)c1ccc(C(F)(F)C(F)(F)c2ccccc2)cc1.Cl (stereo not drawn)	80	4	25	–	–	–
Br.FC(F)(c1ccccc1)C(F)(F)c1cccc2c1CNC2	51	7	–	–	–	Activity (Canis familiaris [22]): 71%
CNC(C)c1ccccc1C(F)(F)C(F)(F)c1ccccc1.O=C(O)/C=C\C(=O)O (stereo not drawn)	88	0.88	91	59	35	–
Cl.NCc1ccc(C(F)(F)C(F)(F)c2ccccc2)cc1	37	–	–	–	–	–
NCc1cc(F)ccc1C(F)(F)C(F)(F)c1ccccc1	–	0.5	–	48	–	–
CC(O)C(=O)O.NCc1ccccc1C(F)(F)C(F)(F)c1ccccc1CN	71	2.5	59	38	–	–
CC(C)(N)c1ccc(C(F)(F)C(F)(F)c2ccccc2)cc1.Cl	98	0.6	89	75	50	Activity (Canis familiaris [13]): 35%; Activity (Canis familiaris [24]): >=80%
Cl.NCc1ccccc1C(F)(F)C(F)(F)c1ccccc1	98	0.2	91	86	81	Activity (Canis familiaris [25]): 58%; Activity (Canis familiaris [24]): >=80%
Cl.NCc1ccccc1C(F)(F)C(F)(F)C(F)(F)c1ccccc1	83	1.8	68	–	24	–
Cl.Nc1ccccc1C(F)(F)C(F)(F)c1ccccc1	10	–	–	–	–	ED75 (Canis familiaris [2]; Canis lupus familiaris, Heart): inactive; Activity (Canis familiaris [26]): 26%
CNCc1ccccc1C(F)(F)C(F)(F)c1ccccc1.Cl	93	0.84	–	73	38	–
CC(C)(N)c1cccc(C(F)(F)C(F)(F)c2ccccc2)c1.Cl	80	2.7	45	–	–	–
Br.FC(F)(c1ccccc1)C(F)(F)c1cccc(CNCc2ccccc2)c1CNCc1ccccc1	99	0.64	98	65	–	–
Cc1c(CN)cccc1C(F)(F)C(F)(F)c1ccccc1.Cl	49	–	–	–	–	–
CN(C)Cc1ccccc1C(F)(F)C(F)(F)c1ccccc1.Cl	61	4.8	–	–	–	Activity (Canis familiaris [22]): 75%
CNC(C)(C)c1ccc(C(F)(F)C(F)(F)c2ccccc2)cc1.Cl	99	0.5	86	65	68	Activity (Canis familiaris [13]): 27%; Activity (Canis familiaris [24]): >=80%
NCc1ccccc1C(F)(F)C(F)(F)c1ccc(F)cc1	74	3	52	–	20	–
Br.CNCc1cccc(C(F)(F)C(F)(F)c2ccccc2)c1CNC	92	1.3	65	61	30	–
CNC(C)c1ccccc1C(F)(F)C(F)(F)c1ccccc1.O=C(O)C(O)C(O)C(=O)O (single isomer, unassigned; (-))	–	–	–	–	44	ED75 (Canis familiaris [2]): 0.48 mg/kg; Activity (Canis familiaris [4]; 0.5 mg/kg): 84%
